One series relates to HeLa. The series is described as follows: Inhibition of HIV1 gp120 binding to CD4 assessed as inhibition of CD4 expressing human HeLa cells by MAGI assay. The series is classed as cell-based. As to conditions: Human immunodeficiency virus 1. Put shortly: (§1)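 MAGI assay: HeLa-CD4+ beta-gal cells seeded at 15 × 10³ per well, infected with HIV-1 HXB2 with or without inhibitor in the presence of DEAE-dextran. Two days after infection, cells fixed in 1% formaldehyde/0.2% glutaraldehyde in PBS. Stained with ferro/ferricyanide (4 mM each), 2 mM MgCl₂ and 0.4 mg/mL X-Gal. Blue cells counted by light microscopy.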

Series [1] concerns Human immunodeficiency virus 1. The series is described as follows: Antiviral activity against HIV1 assessed as reduction in infection. Type of series: functional. The gist of the method: as §1
A short description of series [2]: Cmax in Wistar rat at 10 mg/kg, po. The series is classed as ADME, organism-based. On the set-up: dose 10 mg/kg, route oral. The conditions noted are these: in vivo. Put shortly:
(§2)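 Conscious male Wistar rats (275 ± 20 g, n = 5 per route) with jugular vein cannula implanted 24 h before dosing. Given 1 mg/kg IV bolus or 10 mg/kg by oral gavage, dissolved in water. Heparinized blood sampled at several times up to 24 h. Plasma separated by centrifugation (4000 g, 5 min, 4 °C), stored at −70 °C. Parameters from noncompartmental analysis.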

The nature of series [3]: Cmax in Wistar rat at 1 mg/kg, iv. Type of series: ADME, organism-based. Details: dose 1 mg/kg, route intravenous. The conditions noted are these: in vivo. The gist of the method:
as §2

Series [4] can be described thus: Tmax in Wistar rat at 10 mg/kg, po. Type of series: ADME, organism-based. On the set-up: dose 10 mg/kg, route oral. As to conditions: in vivo. Put shortly:
as §2

Series [5] is described as follows: Tmax in Wistar rat at 1 mg/kg, iv. The series is classed as ADME, organism-based. Details: dose 1 mg/kg, route intravenous. The conditions noted are these: in vivo. The gist of the method:
as §2

Series [6] deals with Rattus norvegicus. Nature of the series: AUC in Wistar rat at 10 mg/kg, po. The series is classed as ADME, organism-based, Plasma. The conditions noted are these: in vivo. Details: dose 10 mg/kg, route oral. The gist of the method:
as §2

Series [7] concerns Rattus norvegicus. Nature of the series: Volume of distribution at steady state in Wistar rat at 10 mg/kg, po. On the set-up: dose 10 mg/kg, route oral. Type of series: ADME, organism-based. As to conditions: in vivo. The gist of the method:
as §2

The nature of series [8]: Half life in Wistar rat at 10 mg/kg, po. The conditions noted are these: in vivo. Details: dose 10 mg/kg, route oral. The series is classed as ADME, organism-based. Put shortly: as §2
A short description of series [9]: Oral bioavailability in Wistar rat at 10 mg/kg. Type of series: ADME, organism-based. As to conditions: in vivo. The gist of the method:
as §2

Activity calls are given as the source filed them. The rule behind the calls is not given here.

As a reminder, the Cmax is the highest concentration seen after dosing. A word on the Tmax: it is the time from dosing to the highest level. One may read the AUC as the area under the concentration-time curve, a measure of exposure. A low value points to low exposure. A word on the half-life: it is the time in which the quantity being followed falls by half. The low end stands for fast loss, the high end for slow loss. As a reminder, the bioavailability is the share of a dose that reaches the circulation, judged against a reference dose that is usually intravenous. High values mean much systemic uptake, low ones little systemic uptake. For `N=C(N)NCCCC1NC(=O)CCCCCC(=O)NC(Cc2ccccc2)CN(CC(N)=O)C1=O` (stereo unspecified), the inhibition entry in the series with HeLa is “Active”. The “inhibition (INH)” value in [1] stood at 80%. Besides, the Cmax amounted to 866 ng/mL in series [2] and 102 ng/mL in series [3]. In addition, the Tmax in series [4] was 18 min; in series [5] it was 5 min. Further, the AUC in the series with Rattus norvegicus [6] was found to be 21770 ng·min/mL. Besides, in the series with Rattus norvegicus [7], the Vdss was determined as 0.6 L/kg. In series [8], this molecule came in with a half-life of 73 min. The bioavailability in series [9] worked out at 10%.
`N=C(N)NCCCC1NC(=O)CCCCCC(=O)NC(Cc2ccc(O)cc2)CN(CC(N)=O)C1=O` (stereo unspecified): the inhibition entry with HeLa is “inactive”.

Source of the values: ChEMBL document CHEMBL1250460, “Rational conversion of noncontinuous active region in proteins into a small orally bioavailable macrocyclic drug-like molecule: the HIV-1 CD4:gp120 paradigm” (Bioorg Med Chem, 2010).
